Test [1] in a line: Concentration displacing [3H]sradipine binding to rat heart. Put shortly: (§1)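 Sprague Dawley rat ventricle microsomes were prepared in 50 mM Tris with PMSF (pH 7.4), with a final 100 000g spin. Membranes (0.3 mg protein/mL) were preincubated 5 min with compound (10⁻⁶–10⁻¹¹ M), then given 0.2 nM [³H]-(+)-methylisradipine with 0.5 mM CaCl₂ for 60 min at room temperature. Filter-bound label was counted. Nonspecific binding was taken from 1 μM isradipine. Experiments were repeated 2–3 times in triplicate, with LIGAND analysis.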

Test [2] is described as follows: Concentration inhibiting [3H]sradipine binding to rat brain. It counts as tissue-based. Put shortly: (§2)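 Whole Sprague Dawley rat brain was homogenized in 25 mM HEPES/NaOH with 0.32 M sucrose and 0.1 mM PMSF (pH 7.4), and pellets were collected by centrifugation. Microsomes (0.3 mg protein/mL) received compound (10⁻⁶–10⁻¹¹ M) for a 5-min preincubation. Then 0.2 nM [³H]-(+)-methylisradipine was added with 0.5 mM CaCl₂, for 60 min at room temperature, followed by filtration and scintillation counting. Nonspecific binding was defined with 1 μM isradipine. Runs were 2–3 times in triplicate, fitted with LIGAND.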

The species entered for test [3] is Cavia porcellus. In words: Effect on [3H]sradipine binding to guinea pig ileum. Put shortly: (§3)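 Guinea pig ileal longitudinal-muscle microsomes were prepared in 50 mM Tris with PMSF (pH 7.0) and spun down at 45 000g. Membranes (0.3 mg protein/mL) were preincubated 5 min with compound (10⁻⁶–10⁻¹¹ M), then incubated 60 min at room temperature with 0.2 nM [³H]-(+)-methylisradipine and 0.5 mM CaCl₂. Samples were filtered and counted. Nonspecific binding was set with 1 μM isradipine. Runs were 2–3 times in triplicate, analysed with LIGAND.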

The species entered for test [4] is Rattus norvegicus. Briefly: Effect on [3H]sradipine binding to rat heart. The essentials:
as §1

For test [5], the species on record is Rattus norvegicus. Briefly: Effect on [3H]sradipine binding to rat brain. It counts as tissue-based. Put shortly:
as §2

Test [6] is filed under the species Cavia porcellus. In words: Concentration displacing [3H]-sradipine binding to guinea pig ileum. Put shortly:
as §3

A short description of test [7]: Concentration displacing [3H]-sradipine binding to rat brain. It counts as tissue-based. Put shortly:
as §2

The species entered for test [8] is Rattus norvegicus. Briefly: Effect on [3H]sradipine binding to rat brain. In kind it is tissue-based. The essentials: as §2
Test [9] in a line: Concentration displacing [3H]sradipine binding to rat brain. It counts as tissue-based. Put shortly: as §2

For orientation: Ki means the dissociation constant of the complex between target and ligand, obtained from inhibition or displacement. A low value points to tighter binding.

For the compound `COC(=O)C1=C(C)NC(C)=C(C(=O)OC[C@@H]2CCCO2)[C@@H]1c1ccccc1[N+](=O)[O-]` (stereo in doubt), the Ki in [1] came to 13 nM; in [2], 18.1 nM; in the test listed under Cavia porcellus [6], 24.8 nM. Further, the Bmax was 261 fmol/mg in the test filed under Cavia porcellus [3], 65.3 fmol/mg in the test filed under Rattus norvegicus [4] and 77.2 fmol/mg in the test listed under Rattus norvegicus [5].

For `COC(=O)C1=C(C)NC(C)=C(C(=O)OC[C@H]2CCCO2)[C@H]1c1ccccc1[N+](=O)[O-]` (stereo in doubt), the Ki amounted to 1 nM in [1], 0.67 nM in test [7] and 2.04 nM in the test listed under Cavia porcellus [6]. Besides, the figures for the Bmax in the test listed under Rattus norvegicus [8], in the test listed under Cavia porcellus [3] and in the test listed under Rattus norvegicus [4] were 79.7 fmol/mg, 269 fmol/mg and 84.7 fM/mg, respectively.

As for `CO/C(O)=C1\C(C)=NC(C)=C(C(=O)OC[C@H]2CCCO2)[C@@H]1c1ccccc1[N+](=O)[O-]`, the Ki in test [1] was found to be 5.95 nM; in test [7] it was 17.7 nM; in the test filed under Cavia porcellus [6], 11.1 nM. For the same compound, the results for the Bmax in the test listed under Cavia porcellus [3], in the test listed under Rattus norvegicus [4] and in the test filed under Rattus norvegicus [5] were 250 fmol/mg, 81.4 fmol/mg and 79.1 fmol/mg, respectively.

`CO/C(O)=C1\C(C)=NC(C)=C(C(=O)OC[C@@H]2CCCO2)[C@H]1c1ccccc1[N+](=O)[O-]`: the inhibitory constant (Ki) in [1] came out at 0.6 nM; in the test filed under Cavia porcellus [6], 0.96 nM; in test [9], 0.58 nM. Further, the Bmax came out at 74.9 fmol/mg in the test filed under Rattus norvegicus [8], 299 fmol/mg in the test listed under Cavia porcellus [3] and 74.9 fmol/mg in the test listed under Rattus norvegicus [4].
